Data as given in ChEMBL document CHEMBL4311988, “Identification of novel non-nucleoside vinyl-stilbene analogs as potent norovirus replication inhibitors with a potential host-targeting mechanism” (Eur J Med Chem, 2019).
Active and inactive are the calls of the source. The calls are words filed in the database; no cut-off is given here.

Columns and labels:
[1] = Cytotoxicity against human HG23 cells assessed as cell viability at 10 uM after 3 days by tetrazolium dye based assay relative to control; conditions: read-out: Activity
Procedure, shortened: (§1)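 HG23 cells were treated with DMSO or compound for 3 days, at 10 μM for single-point testing or across a dose range for CC50. Viability was read with a tetrazolium salt (EZ-CYTOX) reagent. Values are means of the most representative triplicate experiment with standard deviations.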

Norovirus [2] = test: Antiviral activity against human norovirus infected in human HG23 cells assessed as inhibition of viral replication at 10 uM after 3 days by qRT-PCR analysis relative to control; format: functional; parameters: scale not given: the % may be the effect or the level left
[3] = Metabolic stability in mouse liver microsomes assessed as compound remaining at 1 uM preincubated for 5 mins followed by NADPH addition and measured after 30 mins in presence of NADPH relative to control; format: ADME, Microsome; conditions: read-out: Stability
Procedure, shortened: (§2)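 Human or mouse liver microsomes (0.5 mg/ml) in 0.1 M phosphate buffer pH 7.4 were preincubated with compound at 1 μM for 5 min at 37 °C. An NADPH regeneration system was then added or omitted, and incubation continued 30 min at 37 °C. Reactions were stopped with acetonitrile containing internal standard. Parent compound remaining was measured by LC-MS/MS (C18 column, 0.1% formic acid water/acetonitrile).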

[4] = Cytotoxicity against human HG23 cells assessed as reduction in cell viability after 3 days by tetrazolium dye based assay; procedure, shortened: as §1
Norovirus [5] = test: Antiviral activity against human norovirus infected in HG23 cells assessed as inhibition of neomycin phosphotransferase protein expression after 3 days by Western blot analysis; format: functional, organism-based; conditions: HG23, 72 h
Procedure, shortened: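 HG23 replicon cells were given DMSO or increasing compound concentrations for 3 days. Whole-cell RIPA extracts were quantified by Bradford assay and equal protein amounts run on SDS-PAGE. Blots on PVDF were probed with rabbit anti-neomycin phosphotransferase (1:500), with anti-HSF-1 (1:1000) on blots. EC50 came from dose-response; values are means of a representative triplicate experiment.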

[6] = Therapeutic index, ratio of CC50 for cytotoxicity against human HG23 cells harboring human norovirus replicons to EC50 for antiviral activity against norovirus infected in human HG23 cells; format: toxicity, cell-based; conditions: read-out: Ratio CC50/EC50
Norovirus GII.4 = test: Inhibition of norovirus GII.4 RNA-dependent RNA polymerase using poly(C)RNA as substrate incubated for 10 mins and measured after 15 mins by picogreen staining based assay
Procedure, shortened: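 Recombinant human norovirus GII.4 Sydney 2012 RdRp (400 ng) was preincubated with compound (10 μM) or DMSO (0.5% v/v) for 10 min at 25 °C. It was then added to 5 μM rGTP, 6 μg/mL poly(C), 2.5 mM MnCl₂, 5 mM DTT, 0.01% BSA and 0.005% Tween 20 in 20 mM Tris-HCl pH 7.5. After 15 min at 25 °C, reactions were stopped with 10 mM EDTA and dsRNA quantified by PicoGreen fluorescence (ex 480/em 520). Two independent experiments were run in triplicate.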

Norovirus [7] = test: Antiviral activity against human norovirus infected in human HG23 cells assessed as inhibition of viral replication after 3 days by qRT-PCR analysis; format: functional, organism-based; conditions: HG23, 72 h
[8] = Metabolic stability in human liver microsomes assessed as compound remaining at 1 uM after 30 mins in absence of NADPH by LC-MS/MS analysis relative to control; format: ADME, Microsome; conditions: read-out: Stability; procedure, shortened: as §2
[9] = Metabolic stability in mouse liver microsomes assessed as compound remaining at 1 uM after 30 mins in absence of NADPH by LC-MS/MS analysis relative to control; format: ADME, Microsome; conditions: read-out: Stability; procedure, shortened: as §2
[10] = Metabolic stability in human liver microsomes assessed as compound remaining at 1 uM preincubated for 5 mins followed by NADPH addition and measured after 30 mins by LC-MS/MS analysis relative to control; format: ADME, Microsome; conditions: read-out: Stability; procedure, shortened: as §2
[11] = molecular target: T1, Heat shock factor protein 1 (Homo sapiens) (UniProt Q00613); test: Activation of HSF-1 in human HG23 cells transfected with human norovirus after 72 hrs by dual-luciferase reporter gene assay; format: cell-based
T1 sequence (whole entry): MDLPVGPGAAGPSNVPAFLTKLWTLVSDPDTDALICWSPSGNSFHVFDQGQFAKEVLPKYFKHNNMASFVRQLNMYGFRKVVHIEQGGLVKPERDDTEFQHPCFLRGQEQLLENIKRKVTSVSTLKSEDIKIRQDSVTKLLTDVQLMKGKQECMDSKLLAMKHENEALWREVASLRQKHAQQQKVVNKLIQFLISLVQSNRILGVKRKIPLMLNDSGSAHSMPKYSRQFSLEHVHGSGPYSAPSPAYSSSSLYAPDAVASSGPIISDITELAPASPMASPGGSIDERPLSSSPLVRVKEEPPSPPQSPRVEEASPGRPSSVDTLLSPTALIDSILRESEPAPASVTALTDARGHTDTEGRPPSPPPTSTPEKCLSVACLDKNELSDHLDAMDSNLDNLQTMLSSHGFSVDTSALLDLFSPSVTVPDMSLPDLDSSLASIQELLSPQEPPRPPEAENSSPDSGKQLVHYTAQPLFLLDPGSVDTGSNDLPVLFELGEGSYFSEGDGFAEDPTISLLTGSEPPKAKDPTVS
Procedure, shortened: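 HG23 cells carrying the NV replicon were transfected with a Cignal finder reporter array and then given DMSO or 10 μM test compound for 72 h. Luciferase activity for each pathway was read with a dual-luciferase reagent.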

Row | Compound | viability at 72 h, 10 µM [1] [%] | Activity (Norovirus [2]) [%] | other results
1 | C=Cc1c(OC)cc(CCc2ccc(C(=O)N3CCN(Cc4ccc(C(F)(F)F)cc4)CC3)cc2)cc1OC | 77.3 | 132.1 | –
2 | C=Cc1c(OC)cc(/C=C/c2ccc(F)cc2)cc1OC | 93.2 | 38.4 | –
3 | C=Cc1c(OC)cc(/C=C/c2ccccc2C(F)(F)F)cc1OC | 99.7 | 83.2 | –
4 | COc1cc(/C=C/c2cc(OC)c(Br)c(OC)c2)cc(OC)c1 | 99.7 | 184.9 | –
5 | C=Cc1c(OC)cc(/C=C/c2ccc(C(=O)N3CCN(Cc4ccc(F)cc4)CC3)cc2)cc1OC | 55.7 | 12.1 | –
6 | C=Cc1c(OC)cc(/C=C/c2ccc(C(=O)NCc3ccco3)cc2)cc1OC | 109 | 33.8 | –
7 | COc1cc(/C=C/c2cc(OC)cc(OC)c2)cc(OC)c1 | 99.2 | 119 | –
8 | C=Cc1c(OC)cc(/C=C/c2ccc(C(=O)OC)cc2)cc1OC | 111 | 58.2 | –
9 | C=Cc1c(OC)cc(/C=C/c2ccc(C(=O)NCCc3ccccn3)cc2)cc1OC | 96.3 | 13.5 | remaining at 0.5 h, 1 µM [3]: 38.3%; CC50 at 72 h [4]: > 100 µM; EC50 (Norovirus [5]): 1.97 µM; selectivity ratio [6]: > 69; inhibition (Norovirus GII.4): inactive; EC50 (Norovirus [7]): 1.44 µM; remaining at 0.5 h, 1 µM [8]: > 100%; remaining at 0.5 h, 1 µM [9]: 83.1%; remaining at 0.5 h, 1 µM [10]: 44.1%
10 | C=Cc1c(OC)cc(/C=C/c2ccc(OCOC)cc2)cc1OC | 97.5 | 165.7 | –
11 | C=Cc1c(OC)cc(/C=C/c2ccc(C(=O)Nc3ccc(C(F)(F)F)cc3)cc2)cc1OC | 92.5 | 70.8 | –
12 | C=Cc1c(OC)cc(/C=C/c2ccc(C(=O)O)cc2)cc1OC | 112 | 81.3 | –
13 | C=Cc1c(OC)cc(/C=C/c2ccc(C(=O)OCc3ccccc3)cc2)cc1OC | 106 | 134.9 | –
14 | C=Cc1c(OC)cc(/C=C/c2ccc(C(=O)NCCc3ccccc3)cc2)cc1OC | 99.7 | 28.4 | –
15 | C=Cc1ccc(/C=C/c2ccccc2)cc1 | 102 | 26.5 | –
16 | COc1ccc(CCN(C)CCCC(C#N)(c2ccc(OC)c(OC)c2)C(C)C)cc1OC (stereo not given) [VERAPAMIL] | – | – | remaining at 0.5 h, 1 µM [10]: 13.6%
17 | C=Cc1c(OC)cc(/C=C/c2ccc(C(=O)N3CCN(Cc4ccc(OC)cc4)CC3)cc2)cc1OC | 21.5 | 30.4 | –
18 | C=Cc1c(OC)cc(/C=C/c2ccc(C(=O)NCCc3c[nH]c4ccccc34)cc2)cc1OC | 106 | 46.6 | –
19 | CCc1c(OC)cc(/C=C/c2cc(OC)cc(OC)c2)cc1OC | 69.3 | 94 | –

Row | Compound | viability at 72 h, 10 µM [1] [%] | Activity (Norovirus [2]) [%] | other results
20 | C=CCNC(=O)c1ccc(/C=C/c2cc(OC)c(C=C)c(OC)c2)cc1 | 91.6 | 62.4 | –
21 | COc1cc(/C=C/c2cc(O)c(CCO)c(O)c2)cc(OC)c1 | 99 | 200.8 | –
22 | Brc1ccc(/C=C/c2ccccc2)cc1 | 130 | 54.5 | –
23 | COc1cc(/C=C/c2cc(OC)c(CCO)c(OC)c2)cc(OC)c1 | 99.8 | 272.8 | –
24 | C=Cc1c(OC)cc(/C=C/c2cccc(C(F)(F)F)c2)cc1OC | 98.4 | 66.6 | –
25 | C=Cc1c(OC)cc(/C=C/c2ccc(C(=O)N3CCN(C(C)C)CC3)cc2)cc1OC | 60.5 | 55.3 | –
26 | C=Cc1c(OC)cc(/C=C/c2ccc(C(=O)NCCc3ccncc3)cc2)cc1OC | 100 | 15.4 | remaining at 0.5 h, 1 µM [3]: 67.7%; CC50 at 72 h [4]: > 100 µM; EC50 (Norovirus [5]): 0.71 µM; selectivity ratio [6]: > 50; inhibition (Norovirus GII.4): inactive; EC50 (Norovirus [7]): 2 µM; remaining at 0.5 h, 1 µM [8]: 92.1%; remaining at 0.5 h, 1 µM [9]: 88.4%; remaining at 0.5 h, 1 µM [10]: 20%
27 | OCCc1ccc(/C=C/c2ccccc2)cc1 | 101 | 43.2 | –
28 | C=Cc1c(OC)cc(/C=C/c2ccc(C(=O)NCCc3ccc(O)cc3)cc2)cc1OC | 103 | 40.8 | –
29 | C=Cc1c(OC)cc(/C=C/c2ccc(C(=O)OCc3ccc(F)cc3)cc2)cc1OC | 101 | 36 | –
30 | C=Cc1ccc(/C=C/c2cc(OC)cc(OC)c2)cc1 | 138 | 77.1 | –
31 | C[C@@]1(O)[C@H](O)[C@@H](CO)O[C@H]1n1ccc(N)nc1=O | 78.5 | 24.8 | CC50 at 72 h [4]: 12.2 µM; EC50 (Norovirus [5]): 4.8 µM; selectivity ratio [6]: 3.1; Activity [11]: Active; EC50 (Norovirus [7]): 4 µM
32 | C#CCOC(=O)c1ccc(/C=C/c2cc(OC)c(C=C)c(OC)c2)cc1 | 103 | 71.3 | –
33 | C=Cc1c(OC)cc(/C=C/c2ccc(C(F)(F)F)cc2)cc1OC | 97.5 | 19.4 | CC50 at 72 h [4]: > 10 µM; EC50 (Norovirus [5]): 8 µM; selectivity ratio [6]: > 2.2; EC50 (Norovirus [7]): 4.4 µM
34 | C=Cc1c(OC)cc(/C=C\c2ccc(C(=O)N3CCN(Cc4ccc(C(F)(F)F)cc4)CC3)cc2)cc1OC | 90.9 | 64.9 | –
35 | C=Cc1c(OC)cc(/C=C/c2cc(OC)cc(OC)c2)cc1OC | 99.6 | 43.4 | –
36 | C=Cc1c(OC)cc(/C=C/c2ccc(C(=O)N3CCN(CCO)CC3)cc2)cc1OC | 93.3 | 110.4 | –
37 | C=Cc1c(OC)cc(/C=C/c2ccc(C(=O)OCc3ccc(C(F)(F)F)cc3)cc2)cc1OC | 109 | 58.4 | –
